Activity, Ki and EC50 data for twelve compounds are collected here from ChEMBL document CHEMBL5244228, “Novel linked butanolide dimer compounds increase adiponectin production during adipogenesis in human mesenchymal stem cells through peroxisome proliferator-activated receptor γ modulation” (Eur J Med Chem, 2020).

The structures appear in SMILES notation. Active and inactive are the calls of the source. No cut-off for these calls is given here. Some results are limits rather than exact numbers.

Assay [1] deals with T1, Peroxisome proliferator-activated receptor delta (Homo sapiens) (UniProt Q03181).
T1 sequence (whole entry): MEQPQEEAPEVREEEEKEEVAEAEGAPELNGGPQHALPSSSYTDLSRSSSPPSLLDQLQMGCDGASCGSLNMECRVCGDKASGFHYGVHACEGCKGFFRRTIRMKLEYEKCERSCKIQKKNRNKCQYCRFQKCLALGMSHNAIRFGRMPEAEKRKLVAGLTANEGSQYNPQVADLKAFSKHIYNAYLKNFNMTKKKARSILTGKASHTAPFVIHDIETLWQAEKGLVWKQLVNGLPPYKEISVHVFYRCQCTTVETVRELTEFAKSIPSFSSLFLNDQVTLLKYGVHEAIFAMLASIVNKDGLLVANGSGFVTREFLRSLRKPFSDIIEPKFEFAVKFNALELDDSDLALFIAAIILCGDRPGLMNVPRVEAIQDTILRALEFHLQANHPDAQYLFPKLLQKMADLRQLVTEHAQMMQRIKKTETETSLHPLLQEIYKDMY
Nature of the assay: Displacement of Fluormone Pan-PPAR Green from GST-tagged human PPAR-delta ligand binding domain at 10 uM by LanthaScreen TR-FRET competitive binding assay. In a few lines:
(§1)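 TR-FRET competitive binding run with a LanthaScreen kit, following a previously described protocol; values read on a plate reader.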
Background: TR-FRET usually uses a lanthanide donor and a delayed reading to cut background.

Assay [2] concerns the target T2, Peroxisome proliferator-activated receptor gamma (Homo sapiens) (UniProt P37231).
T2 sequence (whole entry): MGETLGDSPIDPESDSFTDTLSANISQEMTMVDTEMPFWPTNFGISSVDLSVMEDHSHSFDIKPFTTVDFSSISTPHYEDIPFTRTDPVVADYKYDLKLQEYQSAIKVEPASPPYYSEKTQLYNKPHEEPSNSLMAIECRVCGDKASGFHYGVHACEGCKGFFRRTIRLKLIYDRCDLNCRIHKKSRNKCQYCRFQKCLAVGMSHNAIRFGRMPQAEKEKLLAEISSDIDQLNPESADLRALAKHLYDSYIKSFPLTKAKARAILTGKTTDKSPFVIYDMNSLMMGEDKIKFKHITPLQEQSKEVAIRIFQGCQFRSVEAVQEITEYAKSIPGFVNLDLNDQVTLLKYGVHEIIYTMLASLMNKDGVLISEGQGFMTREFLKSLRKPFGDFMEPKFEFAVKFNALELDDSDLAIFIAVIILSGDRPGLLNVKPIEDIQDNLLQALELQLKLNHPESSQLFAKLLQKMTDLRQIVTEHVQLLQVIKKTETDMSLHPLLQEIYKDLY
Nature of the assay: Displacement of Fluormone Pan-PPAR Green from GST-tagged human PPAR-gamma ligand binding domain at 10 uM by LanthaScreen TR-FRET competitive binding assay. In a few lines: as §1

Assay [3] has as its target T3, Peroxisome proliferator-activated receptor alpha (Homo sapiens) (UniProt Q07869).
T3 sequence (whole entry): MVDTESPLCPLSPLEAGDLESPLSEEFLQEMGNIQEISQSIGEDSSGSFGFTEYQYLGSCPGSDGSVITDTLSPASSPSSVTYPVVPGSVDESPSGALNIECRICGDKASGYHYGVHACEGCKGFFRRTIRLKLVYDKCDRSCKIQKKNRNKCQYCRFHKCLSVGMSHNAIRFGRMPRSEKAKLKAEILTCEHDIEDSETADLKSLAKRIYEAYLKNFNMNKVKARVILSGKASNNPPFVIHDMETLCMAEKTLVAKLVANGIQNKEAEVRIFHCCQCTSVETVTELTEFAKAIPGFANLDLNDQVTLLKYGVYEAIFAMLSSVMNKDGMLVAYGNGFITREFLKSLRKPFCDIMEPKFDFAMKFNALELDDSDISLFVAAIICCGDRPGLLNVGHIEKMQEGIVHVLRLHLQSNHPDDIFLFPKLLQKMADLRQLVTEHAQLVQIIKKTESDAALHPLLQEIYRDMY
Briefly: Displacement of Fluormone Pan-PPAR Green from GST-tagged human PPAR-alpha ligand binding domain at 10 uM by LanthaScreen TR-FRET competitive binding assay. In a few lines: as §1

Assay [4] addresses T4, Peroxisome proliferator-activated receptor gamma (Homo sapiens, UniProt P37231).
T4 sequence (P37231 whole entry): T2 sequence (whole entry)
Nature of the assay: Displacement of [3H]rosiglitazone from human PPAR-gamma incubated for 1 day by radioligand binding assay.

Assay [5] concerns the target T2, Peroxisome proliferator-activated receptor gamma (Homo sapiens). Nature of the assay: Partial agonist activity at PPAR-gamma in human BMMSC cells assessed as inhibition of pioglitazone-induced adiponectin production at 1 to 10 uM in presence of IDX adipogenic induction medium and pioglitazone and measured on day 5 by ELISA. To be noted: filed as partial agonist, dose 1-10 µM, time 5.0 day. The format is cell-based. In a few lines:
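Human bone marrow MSCs grown in DMEM (1 g/L glucose), 10% FBS, 1% pen-strep. Adipogenesis induced in DMEM (4.5 g/L glucose), 10% FBS, insulin, dexamethasone, IBMX, with compounds co-added alongside pioglitazone. Supernatants collected on day 5; adiponectin quantified by ELISA. Mean ± SD, n = 3.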

The target of assay [6] is T4, Peroxisome proliferator-activated receptor gamma. Briefly: Agonist activity at PPAR-gamma in human BMMSC cells assessed as induction of adiponectin production in presence of IDX adipogenic induction medium and measured on day 5 by ELISA. The format is cell-based.
For assay [7], the target named is T2, Peroxisome proliferator-activated receptor gamma (Homo sapiens). Nature of the assay: Displacement of [3H]rosiglitazone from human PPAR-gamma at 30 uM incubated for 1 day by radioligand binding assay. To be noted: filed as agonist. On the technique in general: In a radioligand displacement assay an active substance lowers the binding of a labelled ligand.

As for `CCCCC/C=C1/C(=O)O[C@@H](C)[C@@H]1O`, the outcome in assay [1] and in assay [3] was inactive. For the same compound, in assay [2] (filed as agonist), the result was Active.
In the case of `CCCCCCCCCCCCC/C=C1/C(=O)O[C@@H](C)[C@H]1O`, the Ki (usually the dissociation constant of the complex between target and ligand, obtained from inhibition or displacement) in assay [4] stood at 9.2 µM. The result in assay [1] and in assay [3] was inactive. Besides, in assay [5], the Activity entry was “Dose-Dependent Effect”. In assay [2] (filed as partial agonist), the outcome was Active. In addition, the EC50 (as a rule, the concentration giving half of the maximal effect) in assay [6] is more than 30 µM.
Consider `CCC/C=C1/C(=O)O[C@@H](C)[C@H]1O`, for which the Ki in assay [4] was more than 30 µM. Besides, the outcome in assay [1] and in assay [3] was inactive. Besides, the outcome in assay [2] (filed as agonist) was Active. Besides, the Activity in assay [7] amounted to 48.5%. Moreover, the EC50 in assay [6] was found to be 25.3 µM.
With `CCCCCCCCCCC/C=C1/C(=O)O[C@@H](C)[C@H]1O`, the result in assay [1] and in assay [3] was inactive. The result in assay [2] (filed as agonist) was Active.
As to `CCCCCCCCCCCCC/C=C1/C(=O)O[C@@H](C)[C@@H]1O`, the inhibition constant Ki in assay [4] came to 1.9 µM. For the same compound, the outcome in assay [1] and in assay [3] was inactive. The outcome in assay [2] (filed as agonist) was Active. Besides, in assay [6], the EC50 is more than 30 µM.
Take `CCCCCCCCCCCC/C=C1/C(=O)O[C@@H](C)[C@H]1O`: the outcome in assay [1] and in assay [3] was inactive. Also, the result in assay [2] (filed as agonist) was Active.
In turn, `CCCC=C1C(=O)O[C@@H](C)[C@@H]1O` registered a Ki in assay [4] of 22 µM. Besides, the outcome in assay [1] and in assay [3] was inactive. Further, in assay [2] (filed as agonist), the result was Active. Besides, the EC50 in assay [6] is 19 µM.
Consider `CCCCC/C=C1/C(=O)O[C@@H](C)[C@H]1O`, for which the result in assay [1] and in assay [3] was inactive. For the same compound, the result in assay [2] (filed as agonist) was Active.
On to `CCCCCCCCCC/C=C1/C(=O)O[C@@H](C)[C@H]1O`, for which the result in assay [1] and in assay [3] was inactive. Also, in assay [2] (filed as agonist), the result was Active.
On to `CCCCCCC/C=C1/C(=O)O[C@@H](C)[C@H]1O`, for which the outcome in assay [1] and in assay [3] was inactive. Further, in assay [2] (filed as agonist), the outcome was Active.
As for `CCCCCCCC/C=C1/C(=O)O[C@@H](C)[C@H]1O`, the outcome in assay [1] and in assay [3] was inactive. Further, in assay [2] (filed as agonist), the outcome was Active.
For the compound `CCCCCCCCC/C=C1/C(=O)O[C@@H](C)[C@H]1O`, the result in assay [1] and in assay [3] was inactive. Also, in assay [2] (filed as agonist), the outcome was Active.
